Measurements taken from ChEMBL document CHEMBL4190223, “Natural Products Discovered in a High-Throughput Screen Identified as Inhibitors of RGS17 and as Cytostatic and Cytotoxic Agents for Lung and Prostate Cancer Cell Lines” (J Nat Prod, 2017).
Calls of active or inactive are those of the source. The calls are words filed in the database; no cut-off is given here.

Columns and labels:
[1] = biological target: T1, Regulator of G-protein signaling 17 (Homo sapiens, UniProt Q9UGC6); test: Inhibition of RGS17 (unknown origin) GAP activity in presence of GTP by malachite green dye based assay
T1 sequence (Q9UGC6 whole entry): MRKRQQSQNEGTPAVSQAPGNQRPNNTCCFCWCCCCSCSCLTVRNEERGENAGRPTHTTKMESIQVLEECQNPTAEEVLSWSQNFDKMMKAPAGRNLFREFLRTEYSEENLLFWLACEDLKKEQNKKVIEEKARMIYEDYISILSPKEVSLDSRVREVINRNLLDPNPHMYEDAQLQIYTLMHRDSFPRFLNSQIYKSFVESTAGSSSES

[2] = biological target: T2, Regulator of G-protein signaling 17 (Homo sapiens) (UniProt Q9UGC6); test: (§1) Inhibition of wild type GST-tagged RGS17 (unknown origin) interaction with biotinylated Galphao after 30 mins in presence of AMF and GDP by AlphaScreen assay
T2 sequence (whole entry): T1 sequence (Q9UGC6 whole entry)
Summary of the method: (§2)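 AlphaScreen assay: RGS17 (WT or C117A) on anti-GST beads, 10 nM final, preincubated 30 min with compound (half-log series, 100 μM to 1 nM final). Gαo-biotin on streptavidin beads then added with AMF and GDP, 10 nM final. Negative controls lacked AMF. Data n = 3, run at least in duplicate.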

[3] = biological target: T1, Regulator of G-protein signaling 17; test: as §1; summary of the method: as §2
[4] = biological target: T2, Regulator of G-protein signaling 17 (Homo sapiens); test: Binding affinity to RGS17 (unknown origin) assessed as change in melting temperature by differential scanning fluorimetry
[5] = biological target: Regulator of G-protein signaling 17 (Homo sapiens, UniProt Q9UGC6, C117A); test: Inhibition of RGS17 (unknown origin) C117A mutant interaction with biotinylated Galphao after 30 mins in presence of AMF and GDP by AlphaScreen assay; summary of the method: as §2
Sequence of Regulator of G-protein signaling 17 (Homo sapiens, UniProt Q9UGC6, C117A) (Q9UGC6 whole entry C117A): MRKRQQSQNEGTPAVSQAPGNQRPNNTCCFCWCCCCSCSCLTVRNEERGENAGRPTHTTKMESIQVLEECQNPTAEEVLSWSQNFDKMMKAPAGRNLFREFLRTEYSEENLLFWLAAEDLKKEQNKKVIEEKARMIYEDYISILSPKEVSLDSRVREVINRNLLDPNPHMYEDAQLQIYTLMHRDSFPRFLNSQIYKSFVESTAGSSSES

[6] = Thiol reactivity of the compound assessed as cysteine adduct formation at 100 uM after 4 hrs in presence of N-Acetylcysteine by Ellman's method; assay type: physicochemical
Summary of the method: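 Ellman assay: N-acetylcysteine (100 μM) incubated with compound (100 μM, 1:1) for 4 h at 37 °C. DTNB (1 mM) then added and absorbance read at 412 nm against N-acetylcysteine alone; N-ethylmaleimide as thiol-reactive control; n = 3.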

[7] = biological target: T2, Regulator of G-protein signaling 17 (Homo sapiens); test: Binding affinity to RGS17 (unknown origin) assessed as covalent adduct formation at 100 uM after 72 hrs by ESI-MS analysis
Summary of the method: (§3)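 RGS17 N (1ZV4 construct, 20 μM) in 25 mM HEPES, 100 mM NaCl, 5% DMSO, pH 8, incubated with or without 100 μM compound at 4 °C for 72 h. Then dialysed twice against 25 mM NH4HCO3 at 4 °C for 24 h to strip noncovalent ligand, followed by ESI-TOF mass analysis for adducted species.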

[8] = biological target: T2, Regulator of G-protein signaling 17 (Homo sapiens); test: Binding affinity to RGS17 (unknown origin) assessed as change in chemical shift perturbations by NMR spectroscopic analysis
HEK293 [9] = test: Inhibition of Galphao interaction with GFP-fused RGS17 (unknown origin) deltaN mutant expressed in HEK293 cells assessed as increase in RGS17 deltaN mutant localization at cytoplasm at 100 uM up to 20 mins by confocal microscopic analysis; assay type: cell-based; conditions: Homo sapiens
Summary of the method: (§4)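 HEK293T cells plated at 25 000 per well on poly-D-lysine glass and kept overnight at 37 °C, 5% CO2. Next day cotransfected with hGαo (pcDNA3.1) and GFP-RGS17 N (Lipofectamine 2000). After 24 h, cells moved to serum-free, phenol-red-free DMEM and given compound (final 0.07–0.8% DMSO). Live confocal imaging; ImageJ cross-sectional intensity analysis, each T=final image normalised to the T=0 maximum.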

HEK293 [10] = test: Inhibition of Galphao interaction with GFP-fused RGS17 (unknown origin) deltaN mutant expressed in HEK293 cells assessed as increase in RGS17 deltaN mutant localization at cytoplasm at 10 uM up to 30 mins by confocal microscopic analysis; assay type: cell-based; conditions: Homo sapiens; summary of the method: as §4
HEK293 [11] = test: Induction of morphological changes in HEK293 cells assessed as cell shrinkage at 100 uM; assay type: cell-based; conditions: human, hek293, 100 µM
HEK293 [12] = test: Induction of morphological changes in HEK293 cells assessed as plasma membrane blebbing at 100 uM; assay type: cell-based; conditions: human, hek293, 100 µM
A549 [13] = test: Growth inhibition of human A549 cells up to 1 uM measured every 2 hrs over 6 days by live cell imaging based method; assay type: functional
Summary of the method: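 A549 cells trypsinised, counted and seeded at 1000 per well in 24-well plates, then allowed to attach overnight. Treated in triplicate up to 1 μM compound (≤0.2% DMSO, matched DMSO control). Confluence imaged every 2 h for 6 days by live-cell imaging. Confluence change relative to DMSO plotted against concentration; IC50 from linear regression at 0.5 relative growth.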

[14] = biological target: T2, Regulator of G-protein signaling 17 (Homo sapiens); test: Binding affinity to RGS17 (unknown origin) assessed as molecular weight of covalent adduct at 100 uM after 72 hrs by ESI-MS analysis (reference value: 16232 Da); summary of the method: as §3
[15] = biological target: T2, Regulator of G-protein signaling 17 (Homo sapiens); test: Inhibition of Galphao interaction with GFP-fused full length RGS17 (unknown origin) expressed in HEK293 cells assessed as disruption of RGS17 localization at cell membranes at 100 uM after 10 mins by confocal microscopic analysis; assay type: cell-based
Summary of the method: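 HEK293T cells co-transfected with hGαo and N-terminal GFP-fused full-length RGS17, then treated with 100 μM compound in serum-free, phenol-red-free DMEM. RGS17 membrane localisation followed by confocal imaging at 0 and 10 min.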

HEK293 [16] = test: Inhibition of Galpha0 interaction with GFP-fused RGS17 (unknown origin) deltaN mutant expressed in HEK293 cells assessed as increase in RGS17 deltaN mutant localization at cytoplasm at 100 uM up to 5 mins by confocal microscopic analysis; assay type: cell-based; conditions: Homo sapiens
Summary of the method: (§5)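 HEK293T cells plated at 25 000/well on poly-D-lysine glass-bottom wells and co-transfected (Lipofectamine 2000) with hGαo and N-terminal GFP-fused RGS17 ΔN. After 24 h, switched to serum-free, phenol-red-free DMEM and compound added (0.07–0.8% DMSO final). Imaged by confocal microscopy; cross-sectional fluorescence profiles at T=0 and T=final, each pair normalised to the highest T=0 intensity.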

HEK293 [17] = test: Inhibition of Galphao interaction with GFP-fused RGS17 (unknown origin) deltaN mutant expressed in HEK293 cells assessed as increase in RGS17 deltaN mutant localization at cytoplasm at 10 uM up to 5 mins by confocal microscopic analysis; assay type: cell-based; conditions: Homo sapiens; summary of the method: as §5
A549 [18] = test: Growth inhibition of human A549 cells measured every 2 hrs over 6 days by live cell imaging based method; assay type: functional
Summary of the method: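 A549 cells harvested by trypsin, plated at 1000 cells/well in 24-well plates, left overnight to attach, then treated in triplicate with compound or matched DMSO (≤0.2% final). Confluence imaged live every 2 h over 6 days. Change in confluence relative to DMSO plotted against concentration. IC50 taken from a linear regression of each curve at 0.5 relative growth.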

Homo sapiens = species on record: Homo sapiens; test: Growth inhibition of human TEM4-18 cells after 1 hr by sulforhodamine B assay; assay type: functional
PC-3 [19] = test: Growth inhibition of E-cadherin expressing human PC3 cells after 1 hr by sulforhodamine B assay; assay type: functional, cell-based
RWPE-1 = test: Growth inhibition of human RWPE1 cells at 31.6 to 56.2 uM after 1 hr by sulforhodamine B assay; assay type: cell-based; conditions: rwpe-1, 1 h
PC-3 [20] = test: Growth inhibition of E-cadherin expressing human PC3 cells transfected with RGS17 at 31.6 to 56.2 uM after 1 hr by sulforhodamine B assay; assay type: functional, cell-based
[21] = biological target: T2, Regulator of G-protein signaling 17 (Homo sapiens); test: Inhibition of RGS17 (unknown origin)-mediated CREB phosphorylation
[22] = biological target: Guanine nucleotide-binding protein G(o) subunit alpha (Homo sapiens) (UniProt P09471); test: Binding affinity to Galphao (unknown origin) assessed as change in melting temperature by differential scanning fluorimetry
Sequence of Guanine nucleotide-binding protein G(o) subunit alpha (Homo sapiens) (P09471 2-354 limits assumed): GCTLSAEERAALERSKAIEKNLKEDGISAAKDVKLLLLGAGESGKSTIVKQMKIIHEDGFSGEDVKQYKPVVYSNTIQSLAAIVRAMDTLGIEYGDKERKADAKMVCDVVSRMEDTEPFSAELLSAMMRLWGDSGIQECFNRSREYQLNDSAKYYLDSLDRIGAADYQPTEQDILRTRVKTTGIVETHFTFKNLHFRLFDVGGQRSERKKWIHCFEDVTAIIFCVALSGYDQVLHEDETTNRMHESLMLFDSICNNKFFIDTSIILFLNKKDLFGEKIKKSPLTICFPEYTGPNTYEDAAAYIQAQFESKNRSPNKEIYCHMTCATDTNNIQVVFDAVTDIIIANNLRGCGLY

[23] = Solubility of the compound in aqueous buffer solution; assay type: physicochemical
HEK293 [24] = test: Inhibition of Galphao interaction with GFP-fused RGS17 (unknown origin) deltaN mutant expressed in HEK293 cells assessed as increase in RGS17 deltaN mutant localization at cytoplasm at 10 uM up to 20 mins by confocal microscopic analysis; assay type: cell-based; conditions: Homo sapiens; summary of the method: as §5
HEK293 [25] = test: Inhibition of Galphao interaction with GFP-fused RGS17 (unknown origin) deltaN mutant expressed in HEK293 cells assessed as increase in RGS17 deltaN mutant localization at cytoplasm at 100 uM up to 30 mins by confocal microscopic analysis; assay type: cell-based; conditions: Homo sapiens; summary of the method: as §4
HEK293 [26] = test: Inhibition of Galphao interaction with GFP-fused RGS17 (unknown origin) deltaN mutant expressed in HEK293 cells assessed as disruption of RGS17 localization at cell membranes at 100 uM up to 30 mins by confocal microscopic analysis; assay type: cell-based; conditions: Homo sapiens; summary of the method: as §4
HEK293 [27] = test: Induction of morphological changes in HEK293 cells assessed as cell shrinkage at 100 uM measured over 30 mins; assay type: cell-based; conditions: human, hek293, 0.5 h

SMILES | IC50 [1] [µM] | inhibition [2] | IC50 [3] [µM] | Activity [4] | IC50 [5] [µM] | Activity [6] | Activity [7] | Activity [8] | inhibition (HEK293 [10]) | Activity (HEK293 [11]) | Activity (HEK293 [12]) | Activity [14] [Da] | inhibition (HEK293 [16]) | inhibition (HEK293 [17]) | IC50 (A549 [18]) [µM] | growth inhibition (GI) (Homo sapiens) | growth inhibition (GI) (PC-3 [19]) | growth inhibition (GI) (RWPE-1) | growth inhibition (GI) (PC-3 [20]) | inhibition [21] | also measured
O=c1c(-c2cc(O)c(O)c(O)c2)coc2cc(O)c(O)c(O)c12 [IRIGENOL] | 35 | Dose-dependent effect | 47.2 | inactive | 81.8 | Active | inactive | inactive | Active | Non-Toxic | Non-Toxic | 16200 | – | – | – | – | – | – | – | – | inhibition (HEK293 [9]): Active; growth inhibition (GI) (A549 [13]): inactive
C[n+]1cc2c3c(ccc2c2ccc4cc5c(cc4c21)OCO5)OCO3 [SANGUINARIUM] | 12 | Dose-dependent effect | 72.8 | inactive | > 100 | Active | inactive | inactive | Active | Non-Toxic | Non-Toxic | 16200 | Active | Active | 0.61 | Dose-dependent effect | Dose-dependent effect | Toxic | inactive | inactive | inhibition [15]: inactive
CC(C)=CCC[C@]1(C)C=Cc2c(O)c3c(c(CC=C(C)C)c2O1)O[C@]12C(=C[C@@H]4C[C@H]1C(C)(C)O[C@@]2(C/C=C(/C)C(=O)O)C4=O)C3=O [GAMBOGIC ACID] | 10 | – | – | – | – | – | – | – | – | – | – | – | – | – | – | – | – | – | – | – | Activity [22]: Active
CC1=C(O)C(=O)C=C2C1=CC=C1[C@@]2(C)CC[C@@]2(C)[C@@H]3C[C@](C)(C(=O)O)CC[C@]3(C)CC[C@]12C [CELASTROL] | – | Dose-dependent effect | 10.5 | inactive | > 100 | Not Active | Active | inactive | – | Non-Toxic | Non-Toxic | 16200 | Active | Active | 0.69 | Dose-dependent effect | Dose-dependent effect | Toxic | inactive | inactive | solubility [23]: Insoluble; inhibition (HEK293 [24]): Active
Cc1ccc(-n2sc(=O)n(Cc3ccc(F)cc3)c2=O)cc1 | – | – | – | – | – | – | – | – | – | – | – | – | – | – | – | – | – | – | – | – | inhibition (HEK293 [25]): inactive; inhibition (HEK293 [26]): inactive; Activity (HEK293 [27]): Toxic
